Where a SMILES comes first, the peptide text is derived from it.
Assays:
Oryctolagus cuniculus [1] = organism: Oryctolagus cuniculus; experiment: Competitive protection towards rabbit aorta in the presence of light; type: functional
Summary of the method: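 Rabbit aorta strips (B1), with cycloheximide 10 µg/mL present after 3 h equilibration. Tissue pretreated with 50 µM [Leu⁸,des-Arg⁹]BK before the photolabel, scavenger (4'-amino)Phe 100 µM, and 10 min irradiation around 365 nm (18 mW/cm²). Residual [des-Arg⁹]BK response read 60 min after treatment, relative to reference tissues.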

Oryctolagus cuniculus [2] = organism: Oryctolagus cuniculus; experiment: The compound was tested in vitro on rabbit aorta for residual response in presence of ultraviolet light; type: functional
Summary of the method: (§1)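 Aorta strips in cycloheximide were challenged twice with [des-Arg⁹]BK and checked with 3 µM noradrenaline and 0.2 µM [Sar¹]angiotensin II. They were then incubated with 100 µM (4'-amino)Phe plus the photolabel and irradiated 10 min around 365 nm (18 mW/cm²). This was done once or twice. Residual [des-Arg⁹]BK response at 60 min was expressed as percent of reference tissues.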

Oryctolagus cuniculus [3] = organism: Oryctolagus cuniculus; experiment: In vitro 50 % Maximal response in rabbit aorta expressing B1 receptor; type: functional; conditions: read-out: ED50 (the source's name)
[4] = target: T1, B1 bradykinin receptor (Homo sapiens) (UniProt P46663); experiment: Intrinsic activity was determined; type: functional; conditions: Oryctolagus cuniculus
T1 sequence (whole entry): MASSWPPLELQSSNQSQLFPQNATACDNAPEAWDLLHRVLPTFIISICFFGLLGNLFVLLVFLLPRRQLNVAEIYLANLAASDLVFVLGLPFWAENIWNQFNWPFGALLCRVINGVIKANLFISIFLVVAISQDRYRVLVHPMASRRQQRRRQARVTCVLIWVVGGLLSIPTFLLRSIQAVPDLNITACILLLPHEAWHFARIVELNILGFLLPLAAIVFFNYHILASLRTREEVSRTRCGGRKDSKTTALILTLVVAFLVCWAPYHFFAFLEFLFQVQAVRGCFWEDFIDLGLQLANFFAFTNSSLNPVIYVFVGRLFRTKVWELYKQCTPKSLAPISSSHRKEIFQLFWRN

Oryctolagus cuniculus [5] = organism: Oryctolagus cuniculus; experiment: The compound was tested in vitro on rabbit aorta for residual response in absence of ultraviolet light; type: functional
Summary of the method: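 Aorta strips were treated as in the photolabeling protocol but without light, or with light alone. Residual [des-Arg⁹]BK response was measured 60 min later against reference tissues. Darkroom testing was done in triplicate for the visible-light-absorbing analogue.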

[6] = target: T2, B2 bradykinin receptor (Homo sapiens) (UniProt P30411); experiment: Percent agonistic activity in rabbit jugular vein expressing B2 receptor relative to bradykinin; type: functional; conditions: Oryctolagus cuniculus
T2 sequence (whole entry): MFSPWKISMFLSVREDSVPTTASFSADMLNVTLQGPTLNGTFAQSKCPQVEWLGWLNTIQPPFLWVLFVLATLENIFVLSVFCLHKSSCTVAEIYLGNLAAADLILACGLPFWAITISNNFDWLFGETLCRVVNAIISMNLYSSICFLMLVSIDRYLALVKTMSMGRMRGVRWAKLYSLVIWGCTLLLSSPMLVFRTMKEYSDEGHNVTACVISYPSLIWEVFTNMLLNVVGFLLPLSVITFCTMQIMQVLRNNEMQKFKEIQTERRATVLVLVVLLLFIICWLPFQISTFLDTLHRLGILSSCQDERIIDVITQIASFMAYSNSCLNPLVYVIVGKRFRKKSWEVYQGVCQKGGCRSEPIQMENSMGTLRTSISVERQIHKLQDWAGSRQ
Summary of the method: (§2)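 Isolated rabbit jugular vein strips were equilibrated about 2 h with protease inhibitor SQ 14225 (100 ng/mL) under incandescent light, with no UV. pD₂ was taken as −log of the half-maximal concentration. Relative affinity is given as percent of BK. Specificity was checked by desensitization with BK or an analogue. Antagonists were given as pA₂ from the ID₅₀ that reduces a double agonist dose to a single-dose response.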

Oryctolagus cuniculus [7] = organism: Oryctolagus cuniculus; experiment: The compound was tested in vitro (2.0 uM) on rabbit jugular vein for residual response in absence of ultraviolet light; type: functional
Summary of the method: (§3)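 Jugular vein strips were treated exactly as in the photolabeling protocol (scavenger 100 µM (4'-amino)Phe plus analogue) but without light. Residual BK response was measured 60 min after the last treatment against reference tissues. Results were discarded if reference tissues lost over 25% sensitivity.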

[8] = target: T2, B2 bradykinin receptor (Homo sapiens); experiment: In vitro 50 % Maximal response in jugular vein expressing B2 receptor; type: functional; conditions: Oryctolagus cuniculus; summary of the method: as §2
Oryctolagus cuniculus [9] = organism: Oryctolagus cuniculus; experiment: The compound was tested in vitro (0.1 uM) on rabbit jugular vein for residual response in presence of ultraviolet light; type: functional
Summary of the method: (§4)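 Jugular vein strips were challenged twice with BK and checked with 1 µM [Nle¹¹]substance P and 7 µM histamine. They were then incubated with 100 µM (4'-amino)Phe plus the photolabel and irradiated 10 min around 365 nm (18 mW/cm²) at maximal contraction or after 5 min. This was done once or twice. BK response at 60 min was expressed as percent of reference tissues, rechecked every 45 min.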

Oryctolagus cuniculus [10] = organism: Oryctolagus cuniculus; experiment: The compound was tested in vitro (0.2 uM) on rabbit jugular vein for residual response in presence of ultraviolet light; type: functional; summary of the method: as §4
[11] = test system: B2 bradykinin receptor (Oryctolagus cuniculus); experiment: Agonistic activity (pD2) in rabbit jugular vein expressing B2 receptor relative to bradykinin
Oryctolagus cuniculus [12] = organism: Oryctolagus cuniculus; experiment: The compound was tested in vitro (3 uM) on rabbit jugular vein for residual response in absence of ultraviolet light; type: functional; summary of the method: as §3
[13] = test system: B2 bradykinin receptor (Oryctolagus cuniculus); experiment: Relative affinity against B2 receptor relative to bradykinin
Oryctolagus cuniculus [14] = organism: Oryctolagus cuniculus; experiment: The compound was tested (0.5 micro M) in vitro on rabbit jugular vein for residual response in presence of ultraviolet light; type: functional; summary of the method: as §4
[15] = test system: B2 bradykinin receptor (Oryctolagus cuniculus); experiment: In vitro 50 % Maximal response in rabbit jugular vein expressing B2 receptor
[16] = test system: B2 bradykinin receptor (Oryctolagus cuniculus); experiment: In vitro 50 % Maximal response in jugular vein expressing B2 receptor
Oryctolagus cuniculus [17] = organism: Oryctolagus cuniculus; experiment: The compound was tested in vitro (1.0 uM) on rabbit jugular vein for residual response in presence of ultraviolet light; type: functional; summary of the method: as §4
Oryctolagus cuniculus [18] = organism: Oryctolagus cuniculus; experiment: Competitive protection towards rabbit jugular vein in the presence of light; type: functional
Summary of the method: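 Rabbit jugular vein strips (B2), with SQ 14225 100 ng/mL present after about 2 h equilibration. 5 µM BK added before the photolabel, scavenger (4'-amino)Phe 100 µM, and 10 min irradiation around 365 nm (18 mW/cm²). Residual BK response read 60 min after treatment, relative to reference tissues.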

Oryctolagus cuniculus [19] = organism: Oryctolagus cuniculus; experiment: The compound was tested in vitro (0.1 uM) on rabbit aorta for residual response in presence of ultraviolet light; type: functional; conditions: in the assay text read “rabbit jugular vein” for “rabbit aorta”; summary of the method: as §1

Compound: NC(N)=NCCC[C@H](N)C(=O)N1CCC[C@H]1C(=O)N1CCC[C@H]1C(=O)NCC(=O)N[C@@H](Cc1ccccc1)C(=O)N[C@@H](CO)C(=O)N1CCC[C@H]1C(=O)N[C@@H](Cc1ccc([N+](=O)[O-])cc1)C(=O)O
- Competitive protection (Oryctolagus cuniculus [1]): 75
- Response (Oryctolagus cuniculus [2]): 76%
- EC50 (Oryctolagus cuniculus [3]): > 100 µM

Compound: [N-]=[N+]=Nc1ccc(C[C@H](NC(=O)[C@@H]2CCCN2C(=O)[C@H](CO)NC(=O)[C@H](Cc2ccccc2)NC(=O)CNC(=O)[C@@H]2CCCN2C(=O)[C@@H]2CCCN2C(=O)[C@@H](N)CCCN=C(N)N)C(=O)O)cc1
- Competitive protection (Oryctolagus cuniculus [1]): 95
- Response (Oryctolagus cuniculus [2]): 37%
- Alpha E [4]: 0
- EC50 (Oryctolagus cuniculus [3]): 8.56 µM

Compound: N#[N+]c1ccc(C[C@H](NC(=O)[C@@H]2CCCN2C(=O)[C@H](CO)NC(=O)[C@H](Cc2ccccc2)NC(=O)CNC(=O)[C@@H]2CCCN2C(=O)[C@@H]2CCCN2C(=O)[C@@H](N)CCCN=C(N)N)C(=O)O)cc1
- Response (Oryctolagus cuniculus [5]): 95%
- Alpha E [4]: 1
- EC50 (Oryctolagus cuniculus [3]): 0.824 µM

Compound: N#[N+]c1ccc(C[C@H](NC(=O)[C@@H]2CCCN2C(=O)[C@H](CO)NC(=O)[C@H](Cc2ccccc2)NC(=O)CNC(=O)[C@@H]2CCCN2C(=O)[C@@H]2CCCN2C(=O)[C@@H](N)CCCN=C(N)N)C(=O)N[C@@H](CCCN=C(N)N)C(=O)O)cc1 (HELM PEPTIDE1{R.P.P.G.F.S.P.[N#[N+]c1ccc(C[C@H](N[*:1])C(=O)[*:2])cc1].R}$$$$V2.0)
- Relative affinity [6]: 9%
- Response (Oryctolagus cuniculus [7]): 94%
- ED50 [8]: 0.025 µM
- Alpha E [4]: 1

Compound: NC(N)=NCCC[C@H](NC(=O)[C@H](Cc1ccc([N+](=O)[O-])cc1)NC(=O)[C@@H]1CCCN1C(=O)[C@H](CO)NC(=O)[C@H](Cc1ccccc1)NC(=O)CNC(=O)[C@@H]1CCCN1C(=O)[C@@H]1CCCN1C(=O)[C@@H](N)CCCN=C(N)N)C(=O)O (HELM PEPTIDE1{R.P.P.G.F.S.P.[O=C([C@H](Cc1ccc([N+](=O)[O-])cc1)N[*:1])[*:2]].R}$$$$V2.0)
- Relative affinity [6]: 25%
- Response (Oryctolagus cuniculus [9]): 91%
- ED50 [8]: 0.0066 µM
- Alpha E [4]: 1

Compound: [N-]=[N+]=Nc1ccc(C[C@H](NC(=O)[C@@H]2CCCN2C(=O)[C@H](CO)NC(=O)[C@H](Cc2ccccc2)NC(=O)CNC(=O)[C@@H]2CCCN2C(=O)[C@@H]2CCCN2C(=O)[C@@H](N)CCCN=C(N)N)C(=O)N[C@@H](CCCN=C(N)N)C(=O)O)cc1 (HELM PEPTIDE1{R.P.P.G.F.S.P.[[N-]=[N+]=Nc1ccc(C[C@H](N[*:1])C(=O)[*:2])cc1].R}$$$$V2.0)
- Relative affinity [6]: 23%
- ED50 [8]: 0.007 µM
- Response (Oryctolagus cuniculus [10]): 85%
- Alpha E [4]: 1

Compound: N#[N+]c1ccc(C[C@H](NC(=O)CNC(=O)[C@@H]2CCCN2C(=O)[C@@H]2CCCN2C(=O)[C@@H](N)CCCN=C(N)N)C(=O)N[C@@H](CO)C(=O)N2CCC[C@H]2C(=O)N[C@@H](Cc2ccccc2)C(=O)N[C@@H](CCCN=C(N)N)C(=O)O)cc1 (HELM PEPTIDE1{R.P.P.G.[N#[N+]c1ccc(C[C@H](N[*:1])C(=O)[*:2])cc1].S.P.F.R}$$$$V2.0)
- ED50 [8]: 0.025 µM
- pD [11]: 7.73 M
- Response (Oryctolagus cuniculus [12]): 92%
- Relative affinity [13]: 9%
- Alpha E [4]: 1

Compound: NC(N)=NCCC[C@H](NC(=O)[C@H](Cc1ccccc1)NC(=O)[C@@H]1CCCN1C(=O)[C@H](CO)NC(=O)[C@H](Cc1ccc([N+](=O)[O-])cc1)NC(=O)CNC(=O)[C@@H]1CCCN1C(=O)[C@@H]1CCCN1C(=O)[C@@H](N)CCCN=C(N)N)C(=O)O (HELM PEPTIDE1{R.P.P.G.[O=C([C@H](Cc1ccc([N+](=O)[O-])cc1)N[*:1])[*:2]].S.P.F.R}$$$$V2.0)
- Relative affinity [6]: 7%
- Response (Oryctolagus cuniculus [14]): 88%
- pD [15]: 7.62 M
- Alpha E [4]: 1
- ED50 [16]: 0.024 µM

Compound: [N-]=[N+]=Nc1ccc(/N=N/c2cc(C[C@H](NC(=O)CNC(=O)[C@@H]3CCCN3C(=O)[C@@H]3CCCN3C(=O)[C@@H](N)CCCN=C(N)N)C(=O)N[C@@H](CO)C(=O)N3CCC[C@H]3C(=O)N[C@@H](Cc3ccccc3)C(=O)O)ccc2O)cc1 (HELM PEPTIDE1{R.P.P.G.[[N-]=[N+]=Nc1ccc(/N=N/c2cc(C[C@H](N[*:1])C(=O)[*:2])ccc2O)cc1].S.P.F}$$$$V2.0)
- Response (Oryctolagus cuniculus [2]): 69%
- Alpha E [4]: 1
- EC50 (Oryctolagus cuniculus [3]): 1.28 µM

Compound: [N-]=[N+]=Nc1ccc(C[C@H](NC(=O)CNC(=O)[C@@H]2CCCN2C(=O)[C@@H]2CCCN2C(=O)[C@@H](N)CCCNC(=N)N)C(=O)N[C@@H](CO)C(=O)N2CCC[C@H]2C(=O)N[C@@H](Cc2ccccc2)C(=O)N[C@@H](CCCNC(=N)N)C(=O)O)cc1 (HELM PEPTIDE1{R.P.P.G.[[N-]=[N+]=Nc1ccc(C[C@H](N[*:1])C(=O)[*:2])cc1].S.P.F.R}$$$$V2.0)
- Relative affinity [6]: 17%
- ED50 [8]: 0.01 µM
- Response (Oryctolagus cuniculus [17]): 44%
- Alpha E [4]: 1
- Competitive protection (Oryctolagus cuniculus [18]): 91

Compound: H-RPPGFSPFR-OH [BRADYKININ]
- Relative affinity [6]: 100%
- ED50 [8]: 0.00165 µM
- Response (Oryctolagus cuniculus [19]): 92%
- Alpha E [4]: 1
